The subject of one series is L. monocytogenes. To be noted: as reported; cited from earlier work.
The subject of series [1] is defibrinated erythrocytes. As to conditions: enterocin AS-48 at 5–20 μmol/L; cited from earlier work.
Another series has as its system MCF10A human cells. To be noted: 0.27 to 27 μmol/L; cited from earlier work.
The next series deals with CCDC18Co human cells. As to conditions: 0.27 to 27 μmol/L; cited from earlier work.
The test system of series [2] is L. monocytogenes ATCC 19115. Kind of series: Inhibition of biofilm formation, crystal violet. It counts as cell-based, Listeria monocytogenes. As to conditions: sodium lactate at 5 % (positive control); 37 °C, 24 h, crystal violet A570. The method in brief:
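Test compound stock mixed with L. monocytogenes at 10^6 CFU/mL to final 2, 4 and 8 μg/mL, grown in microplate wells. Phosphate buffer (pH 7.0) served as negative control. Planktonic cells removed, wells washed twice with phosphate buffer, then stained 30 min with 0.1 % crystal violet and rinsed. Bound dye eluted with 95 % ethanol. Run in triplicate.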

One may read the MIC as the least concentration at which growth counts as inhibited. Take enterocin AS-48: the MIC in the series with L. monocytogenes is 0.1 µg/mL. Further, the percent hemolysis in series [1] is given as 3%–22.6. For the same molecule, the Cytotoxicity entry with MCF10A human cells and in the series with CCDC18Co human cells was “no cytotoxicity” throughout.
Take `CC(O)C(=O)[O-].[Na+]` (centres unmarked) [sodium lactate]: the “inhibition rate of biofilm formation” value in series [2] is recorded as 54.36%.
